Measurements reported in publication PMC6874763 (Cell chemical biology, 2019).

Experiments:
[1] = target: eIF4A1 (Homo sapiens, UniProt P60842); experiment: Fluorescence polarization; type: binding; settings: for rank in screen for enhancing eIF4A1:poly r(AG)8 RNA binding: 10 µM rocaglate, >200 rocaglates of BU-CMD collection
[2] = tested on: cap-dependent translation (FF); experiment: In vitro translation assay in Krebs-2 extracts; type: biochemical; settings: Krebs-2 extracts programmed with mRNA
In short: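 Reporter mRNA added at 10 ng/µL final. Incubated with or without compound 60 min at 30 °C; firefly luciferase read. IC50 from 3–5 independent experiments (6 concentration points), nonlinear regression fit.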

[3] = tested on: 80S ribosome assembly on (AG)10-FF/HCV/Ren mRNA; experiment: Ribosome binding; type: biochemical, rabbit; settings: 500 nM compound, 100 nM eIF4A1, RRL, 600 µM cycloheximide
In short: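 32P-labeled (AG)10-FF/HCV/Ren mRNA preincubated with 100 nM eIF4A1 and 500 nM compound for 10 min at RT. Then added to rabbit reticulocyte lysate with 600 µM cycloheximide and incubated 10 min at 30 °C. Lysate sedimented on 10–30% glycerol gradients (SW40, 39,000 rpm, 3.5 h, 4 °C). Fractions collected and radioactivity measured by scintillation counting.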

[4] = tested on: NIH/3T3 cells; experiment: Sulforhodamine B; type: cell-based; settings: read-out: IC50 cytotoxicity against NIH/3T3 cells; 4 day compound exposure
[5] = tested on: HEK293 cells; experiment: [35S]-methionine labeling; type: cell-based; settings: 1 h compound exposure; compared with CR-1–31-B and CMLD012073
[6] = tested on: liver polysomes; experiment: Liver polysome profiling after intraperitoneal delivery; type: in vivo, mice; settings: 3 h after intraperitoneal injection; 0.5 mg/kg CMLD012612, 0.2 mg/kg CR-1–31-B
[7] = tested on: myr-Akt/Eµ-Myc lymphomas; experiment: Lymphoma chemosensitization study; type: in vivo, mice; settings: CMLD012612 0.2 mg/kg IP daily for 5 days + doxorubicin 10 mg/kg on day 2
[8] = tested on: eIF4A1^em1JP cells
[9] = target: eIF4A2 (Homo sapiens, UniProt Q14240); experiment: Fluorescence polarization; type: binding; settings: 10 µM CR-1–31-B, 10 nM FAM poly r(AG)8, 30 min RT
Sequence of eIF4A2 (Q14240 whole entry, species assumed): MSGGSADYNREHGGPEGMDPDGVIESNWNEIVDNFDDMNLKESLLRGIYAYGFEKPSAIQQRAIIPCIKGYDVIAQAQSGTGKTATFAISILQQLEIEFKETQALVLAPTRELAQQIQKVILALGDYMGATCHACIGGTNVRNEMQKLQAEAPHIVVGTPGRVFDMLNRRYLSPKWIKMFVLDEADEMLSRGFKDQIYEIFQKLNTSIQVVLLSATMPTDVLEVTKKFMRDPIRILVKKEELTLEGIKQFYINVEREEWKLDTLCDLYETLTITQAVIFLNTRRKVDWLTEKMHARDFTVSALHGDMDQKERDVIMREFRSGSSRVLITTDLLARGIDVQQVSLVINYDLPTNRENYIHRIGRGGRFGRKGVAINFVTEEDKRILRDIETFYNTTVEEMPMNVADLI
In short: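 His6-eIF4A2 expressed in E. coli BL21(DE3), purified by Ni-NTA then Q-Sepharose. Varied eIF4A2 concentrations mixed with 10 nM FAM-poly r(AG)8, plus DMSO vehicle or test compound. Equilibrated 30 min at RT, then polarization read. Change in FP expressed relative to DMSO control; n = 3 ± SEM.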

Sequence of eIF4A1 (P60842 whole entry, species assumed): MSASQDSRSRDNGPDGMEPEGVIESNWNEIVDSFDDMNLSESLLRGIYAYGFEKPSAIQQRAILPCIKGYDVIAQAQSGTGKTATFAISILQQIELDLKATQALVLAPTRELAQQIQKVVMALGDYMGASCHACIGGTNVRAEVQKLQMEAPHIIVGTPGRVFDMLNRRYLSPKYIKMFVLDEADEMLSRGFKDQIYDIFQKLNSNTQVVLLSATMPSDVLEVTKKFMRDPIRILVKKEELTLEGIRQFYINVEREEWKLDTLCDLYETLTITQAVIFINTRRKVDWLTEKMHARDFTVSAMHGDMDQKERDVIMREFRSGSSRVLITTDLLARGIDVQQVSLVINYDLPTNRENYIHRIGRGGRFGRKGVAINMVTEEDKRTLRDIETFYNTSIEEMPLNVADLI

Compound	rank in screen for enhancing eIF4A1:poly r(AG)8 RNA binding [1]	assembly of the 80S ribosome on the mRNA [3]	IC50 [4] [nM]	suppression of liver polysomes [6]	other results
COC(=O)[C@@H]1[C@@H](c2ccccc2)[C@]2(c3ccc(OC)cc3)Oc3cc(OC)cc(OC)c3[C@@]23N=C(C2CC2)N[C@@]13O [CMLD012072]	Among the most potent	–	–	–	–
COC(=O)[C@@H]1[C@@H](c2ccccc2)[C@]2(c3ccc(OC)cc3)Oc3cc(OC)cc(OC)c3[C@@]23N=C(C)N[C@@]13O [CMLD012073]	Among the most potent	inhibited assembly of the 80S ribosome	10	–	potency at inhibiting cap-dependent translation (FF) relative to CR-1–31-B [2]: ~ 3 fold
COc1ccc([C@@]23Oc4cc(OC)cc(OC)c4[C@@]24NC(C)=NC4=C(C=O)[C@H]3c2ccccc2)cc1 [CMLD012607]	–	–	454	–	–
COc1ccc([C@@]23Oc4cc(OC)cc(OC)c4[C@@]24N=C(C)N[C@@]4(O)[C@H](C(=O)N(C)OC)[C@H]3c2ccccc2)cc1 [CMLD012612]	–	–	~2	effectively suppressed liver polysomes	inhibition of cellular translation (35S-methionine incorporation) [5]: surpasses those of our previous lead compounds; duration of complete tumor loss (tumor-free survival) [7]: 15 to 16 days; synergy with doxorubicin [7]: effectively synergized; cytotoxicity in eIF4A1^em1JP cells versus NIH/3T3 [8]: significantly blunted; resistance of eIF4A^em1jp cells relative to parental NIH/3T3 cells ([8]; 4 day compound exposure): at least 10 fold
CONC(=O)[C@H]1[C@@H](O)[C@@]2(O)c3c(OC)cc(OC)cc3O[C@@]2(c2ccc(OC)cc2)[C@@H]1c1ccccc1 [CR-1–31-B]	ranked highly	inhibited assembly of the 80S ribosome	~8.5	effectively suppressed liver polysomes	stimulation of eIF4A1 binding to poly rA(GAA)5 ([1]; 500 nM eIF4A1, 30 min, change in FP vs vehicle): preferentially stimulated; binding activity of eIF4A1 to poly r(AG)8 ([1]; 10 µM CR-1–31-B, 10 nM FAM poly r(AG)8, 30 min RT): enhanced; binding activity of eIF4A2 to poly r(AG)8 [9]: enhanced
CONC(=O)[C@H]1[C@@H](O)[C@@]2(O)c3c(OC)cc(OC)cc3O[C@@]2(c2ccc(Br)cc2)[C@@H]1c1ccccc1 [SDS-1–0-21]	ranked highly	–	–	–	–
